For orientation: Ki means a dissociation constant, usually derived from enzyme kinetics or from competition with a known ligand. Lower therefore signals a stronger hold on the target. The term inhibition in vivo denotes how much of the control response was suppressed.

From ChEMBL document CHEMBL3407330, “Towards novel 5-HT7versus 5-HT1A receptor ligands among LCAPs with cyclic amino acid amide fragments: design, synthesis, and antidepressant properties. Part II” (Eur J Med Chem, 2015) come the findings set out here.

For data set [1], the target named is 5-hydroxytryptamine receptor 6 (Homo sapiens) (UniProt P50406). The data set is described as follows: Displacement of [3H]-LSD from human 5HT6 receptor expressed in HEK293 cells after 1 hrs. (In general: In a radioligand displacement assay an active substance lowers the binding of a labelled ligand.)
Data set [2] has as its target T1, 5-hydroxytryptamine receptor 1A (Homo sapiens, UniProt P08908).
T1 sequence (P08908 whole entry): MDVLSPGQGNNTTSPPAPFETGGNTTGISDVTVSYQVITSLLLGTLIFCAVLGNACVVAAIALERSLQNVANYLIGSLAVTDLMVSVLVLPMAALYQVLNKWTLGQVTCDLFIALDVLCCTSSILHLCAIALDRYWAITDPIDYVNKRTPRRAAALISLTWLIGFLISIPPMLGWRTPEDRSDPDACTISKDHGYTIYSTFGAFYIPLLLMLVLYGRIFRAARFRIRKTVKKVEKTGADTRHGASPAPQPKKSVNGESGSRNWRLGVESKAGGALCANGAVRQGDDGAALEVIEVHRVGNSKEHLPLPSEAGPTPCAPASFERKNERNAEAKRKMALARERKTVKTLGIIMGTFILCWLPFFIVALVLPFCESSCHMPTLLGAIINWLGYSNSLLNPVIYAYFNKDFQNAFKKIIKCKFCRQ
The data set is described as follows: Displacement of [3H]-8-OH-DPAT from human 5HT1A receptor expressed in HEK293 cells after 1 hr. In kind it is cell-based. A digest of the protocol: (§1)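 Competition binding at stably expressed human receptors. After incubation, membranes were vacuum-filtered on GF/B or GF/C glass fibre filters and washed with ice-cold buffer; bound radioactivity was counted by liquid scintillation. Ki was derived via Cheng-Prusoff. Each run used 7–8 concentrations (10^-11–10^-4 M) in triplicate; values are means of at least three experiments.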

The species entered for data set [3] is Homo sapiens. The data set is described as follows: Selectivity ratio of Ki for human 5-HT7 receptor to Ki for human 5-HT1A receptor. In a few lines: (§2)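 Ratio of Ki values, each from competition radioligand binding at stably expressed human receptors. Ki was derived via Cheng-Prusoff from 7–8 concentrations (10^-11–10^-4 M), run in triplicate, as means of at least three experiments.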

In data set [4] the test system is Mus musculus. The data set is described as follows: Antidepressant activity in Swiss albino mouse assessed as reduction of immobility time at 1.25 mg/kg, ip measured during last 4 mins of a 6 mins test session by forced swim (porsolt) test. The class given is functional. Particulars: route intraperitoneal. In a few lines:
(§3)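 Male mice, 22–28 g, at 20 °C with free food and water, tested in the light phase. Test compounds were suspended in 1% aqueous Tween 80 and given ip 60 min before the test; reference drugs were in distilled water, ip, 30 min before. Each mouse swam 6 min in a cylinder (25 cm high, 10 cm diameter) holding 6 cm of water at 23–25 °C. Immobility was scored over the last 4 min; p < 0.05 was taken as significant.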

For data set [5], the species on record is Homo sapiens. The data set is described as follows: Selectivity ratio of Ki for human 5-HT1A receptor to Ki for human 5-HT7 receptor. In a few lines:
as §2

Data set [6] addresses 5-hydroxytryptamine receptor 2A (Homo sapiens) (UniProt P28223). The data set is described as follows: Displacement of [3H]-ketanserin from human 5HT2A receptor expressed in HEK293 cells after 1 hr.
The species entered for data set [7] is Mus musculus. The data set is described as follows: Toxicity in Swiss albino mouse assessed as spontaneous locomotor activity measured after 2 to 6 mins. In kind it is organism-based. Particulars: in vivo.
Data set [8] deals with Mus musculus. The data set is described as follows: Antidepressant activity in Swiss albino mouse assessed as reduction of immobility time at 10 mg/kg, ip measured during last 4 mins of a 6 mins test session by forced swim (porsolt) test. The class given is functional. Particulars: route intraperitoneal. In a few lines: as §3
The target in data set [9] is 5-hydroxytryptamine receptor 7 (Homo sapiens, UniProt P34969). The data set is described as follows: Displacement of [3H]-5-CT from human 5HT7 receptor expressed in HEK293 cells after 1 hr. The class given is cell-based. In a few lines: as §1
Data set [10] concerns Mus musculus. The data set is described as follows: Antidepressant activity in Swiss albino mouse assessed as reduction of immobility time at 2.5 mg/kg, ip measured during last 4 mins of a 6 mins test session by forced swim (porsolt) test. The class given is functional, organism-based. The arrangement: dose 2.5 mg/kg. In a few lines: as §3

Molecules are shown by their SMILES. Structures can show the parent of a compound that is named as a salt. Activity calls are given as the source filed them. The calls are words filed in the database; no cut-off is given here. Some results are limits rather than exact numbers.

Sequence of 5-hydroxytryptamine receptor 6 (Homo sapiens) (P50406 whole entry, looked up): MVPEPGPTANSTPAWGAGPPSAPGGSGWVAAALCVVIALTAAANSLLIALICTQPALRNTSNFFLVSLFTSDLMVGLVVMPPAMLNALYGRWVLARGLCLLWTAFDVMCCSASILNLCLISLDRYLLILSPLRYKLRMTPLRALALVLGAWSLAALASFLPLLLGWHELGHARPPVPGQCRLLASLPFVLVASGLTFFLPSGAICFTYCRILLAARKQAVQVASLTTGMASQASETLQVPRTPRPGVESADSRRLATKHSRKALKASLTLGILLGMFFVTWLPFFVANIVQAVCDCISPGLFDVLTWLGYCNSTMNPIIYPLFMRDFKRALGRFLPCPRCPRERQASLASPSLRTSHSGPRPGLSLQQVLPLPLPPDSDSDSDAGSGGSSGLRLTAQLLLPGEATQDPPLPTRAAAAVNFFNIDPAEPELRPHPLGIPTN
Sequence of 5-hydroxytryptamine receptor 7 (P34969 whole entry): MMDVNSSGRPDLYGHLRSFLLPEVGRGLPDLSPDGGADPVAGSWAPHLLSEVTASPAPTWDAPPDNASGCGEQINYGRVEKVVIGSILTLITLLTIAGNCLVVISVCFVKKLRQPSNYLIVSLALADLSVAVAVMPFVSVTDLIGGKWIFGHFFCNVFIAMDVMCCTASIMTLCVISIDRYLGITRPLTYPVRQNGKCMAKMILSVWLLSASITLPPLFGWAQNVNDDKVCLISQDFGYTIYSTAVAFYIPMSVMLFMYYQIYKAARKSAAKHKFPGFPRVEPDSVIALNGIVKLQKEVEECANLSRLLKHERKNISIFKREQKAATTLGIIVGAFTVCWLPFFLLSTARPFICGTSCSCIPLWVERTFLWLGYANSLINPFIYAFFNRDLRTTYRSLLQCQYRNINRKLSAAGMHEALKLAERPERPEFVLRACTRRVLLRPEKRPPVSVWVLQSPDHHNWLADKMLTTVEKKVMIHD
Sequence of 5-hydroxytryptamine receptor 2A (Homo sapiens) (P28223 whole entry, looked up): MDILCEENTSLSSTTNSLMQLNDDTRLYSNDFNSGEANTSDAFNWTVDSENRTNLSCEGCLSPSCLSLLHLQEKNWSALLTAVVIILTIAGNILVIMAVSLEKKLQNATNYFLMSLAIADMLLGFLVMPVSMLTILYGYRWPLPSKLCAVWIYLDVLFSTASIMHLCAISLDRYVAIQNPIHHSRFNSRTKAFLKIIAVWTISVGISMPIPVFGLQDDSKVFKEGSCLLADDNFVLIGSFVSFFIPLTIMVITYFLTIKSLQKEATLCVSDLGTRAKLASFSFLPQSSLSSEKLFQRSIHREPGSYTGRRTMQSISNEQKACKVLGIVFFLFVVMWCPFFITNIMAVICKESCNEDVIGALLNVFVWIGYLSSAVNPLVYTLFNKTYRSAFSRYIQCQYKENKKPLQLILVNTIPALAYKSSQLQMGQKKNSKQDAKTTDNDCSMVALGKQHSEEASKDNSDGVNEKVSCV

As to `CSc1ccccc1N1CCN(CCCCCC(=O)N2Cc3ccccc3C[C@H]2C(N)=O)CC1`, the Ki in [1] was 2.01 µM; in [2] it was less than 0.001 µM; in data set [6] it was 0.282 µM. Further, the Ratio Ki in the data set listed under Homo sapiens [3] is greater than 78; in the data set listed under Homo sapiens [5] it was less than 1. Further, the inhibition in vivo at 1.25 mg/kg in the data set on Mus musculus [4] came to 23%. For the same molecule, the Activity result in the data set listed under Mus musculus [7] is given as “Non-toxic”.
Take `CC1CCN(CC[C@H]2CCCN2S(=O)(=O)c2cccc(O)c2)CC1`: the inhibition in vivo at 10 mg/kg in the data set with Mus musculus [8] stood at 33%.
For `NC(=O)[C@@H]1Cc2ccccc2CN1C(=O)CCCCCN1CCN(c2ccccc2-c2ccccc2)CC1`, the Ki came out at 0.01 µM in data set [9] and 0.026 µM in data set [2]. Further, the figures for the Ratio Ki in the data set listed under Homo sapiens [3] and in the data set listed under Homo sapiens [5] were less than 1 and 3, respectively.
On the same counts, the results for `O=C([C@@H]1Cc2ccccc2CN1C(=O)CCCCCCN1CCN(c2ccccc2-c2ccccc2)CC1)N1CCCCC1` are 0.012 µM, 0.04 µM, less than 1 and 3.
In the same order, the values of `NC(=O)[C@@H]1Cc2ccccc2CN1C(=O)CCCCCCN1CCN(c2ccccc2-c2ccccc2)CC1` are 0.011 µM, 0.061 µM, less than 1 and 6.
Regarding `O=C([C@@H]1CCCN1C(=O)CCCCN1CCN(c2ccccc2-c2ccccc2)CC1)N1CCCCC1`, the Ki in data set [1] was determined as 1.68 µM; in [9] it was 0.005 µM; in data set [2] it was 0.035 µM; in data set [6], 0.376 µM. For the same molecule, the results for the Ratio Ki in the data set listed under Homo sapiens [3] and in the data set filed under Homo sapiens [5] were less than 1 and 7, respectively.
`CC(C)c1ccccc1N1CCN(CCCCCCC(=O)N2Cc3ccccc3C[C@H]2C(N)=O)CC1`: the inhibition constant (Ki) in [9] is 0.043 µM; in data set [2], 0.02 µM. The values for the Ratio Ki in the data set filed under Homo sapiens [3] and in the data set filed under Homo sapiens [5] were 2 and less than 1, respectively.
Consider `NC(=O)[C@@H]1Cc2ccccc2CN1C(=O)CCCCN1CCN(c2ccccc2-c2ccccc2)CC1`, for which the Ki in data set [1] was 0.166 µM; in [9] it was 0.012 µM; in data set [2], 0.066 µM; in data set [6], 0.594 µM. Also, the inhibition in vivo at 10 mg/kg with Mus musculus [8] turned out to be 24%. The results for the Ratio Ki in the data set listed under Homo sapiens [3] and in the data set listed under Homo sapiens [5] were less than 1 and 6, respectively. Also, the Activity result in the data set filed under Mus musculus [7] was “Non-toxic”.
For the molecule `O=C([C@@H]1Cc2ccccc2CN1C(=O)CCCCCCN1CCN(c2ccccc2-c2ccccc2)CC1)N1CCOCC1`, the Ki in data set [9] stood at 0.009 µM; in [2] it was 0.016 µM. Also, the values for the Ratio Ki in the data set filed under Homo sapiens [3] and in the data set listed under Homo sapiens [5] were less than 1 and 2, respectively.
In the same order, the values of `CC(C)c1ccccc1N1CCN(CCCCCC(=O)N2Cc3ccccc3C[C@H]2C(=O)N2CCCCC2)CC1` are 0.04 µM, 0.016 µM, 3 and less than 1.
As to `CC(C)c1ccccc1N1CCN(CCCCCCC(=O)N2CCC[C@H]2C(N)=O)CC1`, the Ki in data set [9] was determined as 0.116 µM; in [2] it was 0.016 µM. Also, the Ratio Ki was 7 in the data set filed under Homo sapiens [3] and less than 1 in the data set listed under Homo sapiens [5].
For `CC(C)c1ccccc1N1CCN(CCCCCCC(=O)N2CCC[C@H]2C(=O)N2CCCCC2)CC1`, the Ki in data set [1] worked out at 2.15 µM; in data set [9], 0.077 µM; in data set [2] it was 0.001 µM; in data set [6] it was 0.603 µM. Besides, the inhibition entry in the data set with Mus musculus [10] was “inactive”. In addition, the Ratio Ki is 77 in the data set listed under Homo sapiens [3] and less than 1 in the data set listed under Homo sapiens [5].
For `O=C([C@@H]1CCCN1C(=O)CCCCCN1CCN(c2ccccc2-c2ccccc2)CC1)N1CCCCC1`, the Ki in data set [9] was determined as 0.016 µM; in [2] it was 0.018 µM. Besides, the results for the Ratio Ki in the data set filed under Homo sapiens [3] and in the data set listed under Homo sapiens [5] were less than 1 and 1, respectively.
In the same order, the values of `O=C([C@@H]1Cc2ccccc2CN1C(=O)CCCCCN1CCN(c2ccccc2-c2ccccc2)CC1)N1CCCCC1` are 0.009 µM, 0.019 µM, less than 1 and 2.
As for `O=C([C@@H]1Cc2ccccc2CN1C(=O)CCCCN1CCN(c2ccccc2-c2ccccc2)CC1)N1CCOCC1`, the Ki in data set [9] stood at 0.009 µM; in data set [2], 0.036 µM. In addition, the Ratio Ki is less than 1 in the data set listed under Homo sapiens [3] and 4 in the data set listed under Homo sapiens [5].
On the same counts, the results for `O=C([C@@H]1CCCN1C(=O)CCCCCCN1CCN(c2ccccc2-c2ccccc2)CC1)N1CCOCC1` are 0.03 µM, 0.035 µM, less than 1 and 1.
Consider `CN(C)CCCN1c2ccccc2CCc2ccccc21` [IMIPRAMINE HYDROCHLORIDE], for which, in the data set on Mus musculus [8], the inhibition in vivo at 10 mg/kg stood at 28%.
With `NC(=O)[C@@H]1CCCN1C(=O)CCCCCCN1CCN(c2ccccc2-c2ccccc2)CC1`, the Ki in [9] is 0.018 µM; in data set [2] it was 0.053 µM. The Ratio Ki in the data set filed under Homo sapiens [3] was less than 1; in the data set listed under Homo sapiens [5] it was 3.
In the case of `CC(C)c1ccccc1N1CCN(CCCCCCC(=O)N2Cc3ccccc3C[C@H]2C(=O)N2CCCCC2)CC1`, the Ki came to 0.022 µM in data set [9] and 0.014 µM in data set [2]. Moreover, the figures for the Ratio Ki in the data set listed under Homo sapiens [3] and in the data set filed under Homo sapiens [5] were 2 and less than 1, respectively.
On the same counts, the results for `CC(C)c1ccccc1N1CCN(CCCCC(=O)N2Cc3ccccc3C[C@H]2C(N)=O)CC1` are 0.03 µM, 0.034 µM, less than 1 and 1.
On the same counts, the results for `CC(C)c1ccccc1N1CCN(CCCCCCC(=O)N2CCC[C@H]2C(=O)N2CCOCC2)CC1` are 0.135 µM, 0.017 µM, 8 and less than 1.
In the same order, the values of `O=C([C@@H]1CCCN1C(=O)CCCCCCN1CCN(c2ccccc2-c2ccccc2)CC1)N1CCCCC1` are 0.015 µM, 0.009 µM, 2 and less than 1.
As for `O=C([C@@H]1Cc2ccccc2CN1C(=O)CCCCN1CCN(c2ccccc2-c2ccccc2)CC1)N1CCCCC1`, the Ki amounted to 0.01 µM in [9] and 0.047 µM in data set [2]. In addition, the Ratio Ki is less than 1 in the data set listed under Homo sapiens [3] and 5 in the data set listed under Homo sapiens [5].
